According to ChEMBL document CHEMBL4673298, “Exploration of Structure-Activity Relationship of Aromatic Aldehydes Bearing Pyridinylmethoxy-Methyl Esters as Novel Antisickling Agents” (J Med Chem, 2020):
Active and inactive are the calls of the source. No cut-off for these calls is given here.

Assays:
Red blood cell [1] = experiment: Binding affinity to Hemoglobin in sickle cell RBCs from blood isolated from patient with homozygous SS assessed as increase in Hb affinity shift for oxygen at 0.5 mM under hypoxic conditions incubated for 2 hrs by oxygen equilibrium curve study; assay type: tissue-based; details: Homo sapiens
Outline: (§1)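 SS blood, hematocrit 20%, incubated under air with compound (0.5, 1, 2 mM) at 37 °C for 1 h, then hypoxic (2.5% O2/97.5% N2) at 37 °C for 2 h. Cells are washed in PBS and hemolyzed hypotonically. Lysate in 0.1 M potassium phosphate pH 7.0 is run by Hemox analysis for P50. ΔP50 is given as percent of DMSO control. Three biological replicates, mean ± SD.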

[2] = Inhibition of sickling in sickle cell RBCs from blood isolated from patient with homozygous SS at 0.5 mM under hypoxic conditions incubated for 2 hrs; assay type: functional; details: Homo sapiens, Erythrocyte
Outline: (§2)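 SS blood, hematocrit 20%, preincubated under air with compound (0.5, 1, 2 mM) for 1 h at 37 °C, then 2 h hypoxia (2.5% O2/97.5% N2) at 37 °C. Aliquots are fixed in 2% glutaraldehyde without air exposure. Cell morphology is scored from bright-field images at 40×. Three biological replicates, mean ± SD.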

Red blood cell [3] = experiment: Binding affinity to Hemoglobin in sickle cell RBCs from blood isolated from patient with homozygous SS assessed as increase in Hb affinity shift for oxygen at 1 mM under hypoxic conditions incubated for 2 hrs by oxygen equilibrium curve study; assay type: tissue-based; details: Homo sapiens; outline: as §1
Red blood cell [4] = experiment: Binding affinity to Hemoglobin in sickle cell RBCs from blood isolated from patient with homozygous SS assessed as increase in hemoglobin modification at 0.5 mM under hypoxic conditions incubated for 2 hrs […]; assay type: tissue-based; details: Homo sapiens
Outline: (§3)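 SS blood, hematocrit 20%, incubated under air with compound (0.5, 1, 2 mM) at 37 °C for 1 h, then hypoxic (2.5% O2/97.5% N2) at 37 °C for 2 h. Cells are washed and hemolyzed. Lysate is run on weak cation-exchange HPLC to quantify Hb adduct (modified Hb). Three biological replicates, mean ± SD.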

[5] = Inhibition of sickling in sickle cell RBCs from blood isolated from patient with homozygous SS at 1 mM under hypoxic conditions incubated for 2 hrs; assay type: functional; details: Homo sapiens, Erythrocyte; outline: as §2
Red blood cell [6] = experiment: Binding affinity to Hemoglobin in sickle cell RBCs from blood isolated from patient with homozygous SS assessed as increase in hemoglobin modification at 1 mM under hypoxic conditions incubated for 2 hrs […]; assay type: tissue-based; details: Homo sapiens; outline: as §3
[7] = Inhibition of sickling in sickle cell RBCs from blood isolated from patient with homozygous SS at 2 mM under hypoxic conditions incubated for 2 hrs; assay type: functional; details: Homo sapiens, Erythrocyte; outline: as §2
Red blood cell [8] = experiment: Binding affinity to Hemoglobin in sickle cell RBCs from blood isolated from patient with homozygous SS assessed as increase in Hb affinity for oxygen under hypoxic conditions incubated for 2 hrs by oxygen equilibrium curve study; assay type: tissue-based; details: Homo sapiens; outline: as §1
Red blood cell [9] = experiment: Binding affinity to Hemoglobin in sickle cell RBCs from blood isolated from patient with homozygous SS assessed as increase in hemoglobin modification under hypoxic conditions incubated for 2 hrs […]; assay type: tissue-based; details: Homo sapiens; outline: as §3
Erythrocyte = experiment: Inhibition of sickling in sickle cell RBCs from blood isolated from patient with homozygous SS under hypoxic conditions incubated for 2 hrs; assay type: functional, tissue-based; details: Homo sapiens; outline: as §2
Homo sapiens [10] = species on record: Homo sapiens; experiment: Binding affinity to Hemoglobin in normal human whole blood assessed as increase in Hb affinity for oxygen at 2 mM by oxygen equilibrium curve study; assay type: tissue-based
Outline: (§4)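 Normal human whole blood, hematocrit 30%, incubated with or without compound in DMSO (0.5, 1.0 or 2.0 mM; 2 mM for the time course) at 37 °C. The blood is tonometered about 7 min at 37 °C against gas with 0.804, 2.935 and 5.528% O2 (6, 20, 40 mmHg). sO2 and pO2 are read on a blood gas analyzer. ΔP50% is taken relative to no compound. Time course sampled at 1, 2, 4, 8, 12, 24 h.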

Homo sapiens [11] = species on record: Homo sapiens; experiment: Binding affinity to Hemoglobin in normal human whole blood assessed as increase in Hb affinity for oxygen incubated for 1.5 hrs by oxygen equilibrium curve study; assay type: tissue-based; outline: as §4
[12] = Induction of in-vivo hemoglobin-O2 affinity shifts in C57BL/6 mouse at 150 mg/kg, ip dosed as single administration measured after 6 hrs by oxygen equilibrium curve study; assay type: functional
Outline: (§5)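 C57BL/6 mice (3 male, 3 female) receive a single intraperitoneal dose of 150 mg/kg. Blood is drawn by submandibular bleeding before dosing and at 1, 3 and 6 h, then hemolyzed. Hb modification and Hb-O2 affinity shift are measured; n = 6.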

[13] = Stability in human whole blood assessed as parent compound level at 1 mM incubated for 24 hrs by reversed-phase HPLC analysis; assay type: ADME, tissue-based; details: read-out: Stabilty
Outline: (§6)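 Normal whole blood, hematocrit 30%, incubated with or without compound at 0.5 or 1 mM at 37 °C. Aliquots taken at 0, 4, 8, 24 h are deproteinized with 0.1 M formic acid in acetonitrile at 60–65 °C for 30 min, centrifuged and filtered. Reversed-phase C18 HPLC uses a 0.1% formic acid water/acetonitrile gradient, detection at 261 nm. Parent and carboxylic acid analogue are quantified; the acid serves as reference.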

[14] = Induction of in-vivo modification of intracellular hemoglobin in C57BL/6 mouse at 150 mg/kg, ip dosed as single administration measured after 6 hrs by cation-exchange HPLC analysis
Mus musculus [15] = experiment: Induction of in-vivo modification of intracellular hemoglobin in C57BL/6 mouse at 150 mg/kg, ip dosed as single administration measured after 1 to 6 hrs by cation-exchange HPLC analysis; assay type: functional, organism-based; details: time 1-6 hrs, TDE = time-dependent effect; outline: as §5
[16] = Drug metabolism in human whole blood assessed as carboxylic acid analogue formation at 0.5 to 1 mM incubated up to 24 hrs by reversed-phase HPLC analysis; assay type: ADME, tissue-based; details: 1000 µM, dose 0.5-1 mM; outline: as §6
Red blood cell [17] = experiment: Binding affinity to Hemoglobin in sickle cell RBCs from blood isolated from patient with homozygous SS assessed as increase in Hb affinity shift for oxygen at 2 mM under hypoxic conditions incubated for 2 hrs by oxygen equilibrium curve study; assay type: tissue-based; details: Homo sapiens; outline: as §1
Red blood cell [18] = experiment: Binding affinity to Hemoglobin in sickle cell RBCs from blood isolated from patient with homozygous SS assessed as increase in hemoglobin modification at 2 mM under hypoxic conditions incubated for 2 hrs […]; assay type: tissue-based; details: Homo sapiens; outline: as §3
Mus musculus [19] = experiment: Induction of in-vivo hemoglobin-O2 affinity shifts in C57BL/6 mouse at 150 mg/kg, ip dosed as single administration measured after 3 to 6 hrs by oxygen equilibrium curve study; assay type: functional, organism-based; details: time 3-6 hrs, TDE = time-dependent effect; outline: as §5
[20] = Stability in human whole blood assessed as parent compound level at 0.5 mM incubated for 24 hrs by reversed-phase HPLC analysis; assay type: ADME, tissue-based; details: read-out: Stabilty; outline: as §6

Row | SMILES | Activity (Red blood cell [1]) [%] | inhibition at 500 µM [2] [%] | Activity (Red blood cell [3]) [%] | Activity (Red blood cell [4]) [%] | inhibition at 1000 µM [5] [%] | Activity (Red blood cell [6]) [%] | inhibition at 2000 µM [7] [%] | Activity (Red blood cell [8]) | Activity (Red blood cell [9]) | inhibition (Erythrocyte) | Activity (Homo sapiens [10]) | Activity (Homo sapiens [11]) | Activity (Red blood cell [17]) [%] | Activity (Homo sapiens [10]; TDE = time-dependent effect) | Activity (Red blood cell [18]) [%] | also measured
1 | CC(C)n1nccc1-c1ncccc1COc1cccc(O)c1C=O [VOXELOTOR] | 41 | 56 | 80 | 55 | 98 | 100 | – | – | – | – | – | – | – | – | – | –
2 | COC(=O)c1ncccc1COc1cccc(O)c1C=O | – | – | – | – | – | – | > 90 | Dose-dependent effect | Dose-dependent effect | Dose-dependent effect | inactive | inactive | – | – | – | –
3 | COC(=O)c1cccnc1COc1cccc(O)c1C=O | 12.2 | 43.3 | 18.8 | 46 | 70.6 | 64.4 | 98.8 | Dose-dependent effect | Dose-dependent effect | Dose-dependent effect | – | Dose-dependent effect | 39.6 | Tde | 90.8 | Activity [12]: 14.5%; remaining at 24 h, 1000 µM [13]: 78%; Activity [14]: 16.9%; Activity (Mus musculus [15]): Tde; Drug metabolism [16]: Metabolite_Detected; Activity (Mus musculus [19]): Tde; remaining at 24 h, 500 µM [20]: 81%
4 | COC(=O)c1cncc(COc2ccc(OC)cc2C=O)c1 | – | – | – | – | – | 60 | > 90 | Dose-dependent effect | Dose-dependent effect | Dose-dependent effect | – | Dose-dependent effect | – | Tde | < 100 | –
5 | COC(=O)c1ncccc1COc1ccc(OC)cc1C=O | 4.4 | 37.6 | 13.9 | 30.2 | 97.7 | 62.3 | 99.1 | Dose-dependent effect | Dose-dependent effect | Dose-dependent effect | inactive | inactive | 25.4 | – | 79.2 | –
6 | COC(=O)c1ccc(COc2ccc(OC)cc2C=O)nc1 | – | – | – | – | – | – | – | – | – | – | inactive | inactive | – | – | – | –
7 | COC(=O)c1ccc(COc2ccc(OC)cc2C=O)cn1 | 9.9 | 29.1 | 19.5 | 36.1 | 81.6 | 64 | 96.5 | Dose-dependent effect | Dose-dependent effect | Dose-dependent effect | – | Dose-dependent effect | 32.3 | Tde | 81.3 | –
8 | COC(=O)c1ccc(COc2cccc(O)c2C=O)nc1 | – | – | – | – | – | – | – | – | – | – | inactive | inactive | – | – | – | –
